Assay results of several laboratories.
Target: Phosphatidylinositol 5-phosphate 4-kinase type-2 beta (PIP4K2B, Homo sapiens, UniProt P78356)
Sequence (P78356 1-416, as in one of the studies): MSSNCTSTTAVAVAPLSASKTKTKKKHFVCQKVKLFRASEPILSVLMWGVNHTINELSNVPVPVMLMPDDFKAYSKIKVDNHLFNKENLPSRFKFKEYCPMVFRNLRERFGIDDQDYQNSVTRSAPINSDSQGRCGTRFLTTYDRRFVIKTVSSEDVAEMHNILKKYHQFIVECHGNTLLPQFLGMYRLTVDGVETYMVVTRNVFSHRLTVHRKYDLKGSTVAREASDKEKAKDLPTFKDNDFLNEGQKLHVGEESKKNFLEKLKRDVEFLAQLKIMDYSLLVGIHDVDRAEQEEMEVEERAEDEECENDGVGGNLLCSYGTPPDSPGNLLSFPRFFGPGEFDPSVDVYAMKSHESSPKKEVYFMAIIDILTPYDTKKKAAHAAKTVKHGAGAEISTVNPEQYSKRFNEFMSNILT

| SMILES | observed | method | tested at | remaining binding [%] |
| --- | --- | --- | --- | --- |
| N[C@@H]1CCN(c2nccc(-c3cnn4ncccc34)n2)C1 | binding |  | 1 µM | 100 |
| c1cncc(-c2cccc(Nc3nccc(NC4CCCCC4)n3)c2)c1 | binding | competition with immobilised ligand | 10 µM | 27 |
| COc1cc(Nc2nccc(-c3cnn4nc(OC)ccc34)n2)cc(C(F)(F)F)c1 | binding | competition with immobilised ligand | 1 µM | 50 |
| O=C(Nc1c[nH]nc1C(=O)NC1CCNCC1)c1cc(F)cc(F)c1 | binding | competition with immobilised ligand | 1 µM | 88 |
| Cc1cnc(Nc2ccc(C(=O)N3CCC(N4CCCC4)CC3)cc2)nc1-c1cc2ccccc2s1 | binding | competition with immobilised ligand | 1 µM | 8.8 |
| O=C(N[C@H]1CCCCC/C=C\C2C[C@@]2(C(=O)O)NC(=O)[C@@H]2C[C@@H](Oc3ccncc3)CN2C1=O)OC1CCCC1 (stereo partly drawn) | binding | competition with immobilised ligand | 1 µM | 100 |
| COc1cnc(Nc2cccc(S(N)(=O)=O)c2)nc1N1CCN(c2ccccc2)CC1 | binding | competition with immobilised ligand | 1 µM | 100 |
| O=C(NCCCN1CCOCC1)c1ccc(Nc2ncc(Cl)c(-c3ccc(Cl)s3)n2)cc1 | binding | competition with immobilised ligand | 1 µM | 4.2 |
| CCN1CCN(Cc2ccc(C(=O)Nc3ccc(C)c(Oc4ccc5c(c4)CC(=O)N5)c3)cc2C(F)(F)F)CC1 | binding | competition with immobilised ligand | 1 µM | 100 |
| C[C@@H]1CCN(c2nccc(-c3cnn4ncccc34)n2)C1 | binding |  | 1 µM | 100 |
| NS(=O)(=O)c1cc(NC(=O)Cc2ccccc2)ccc1Oc1cccc(Cl)c1 | cell-free assay | competition with immobilised ligand | 1 µM | 89 |
| CN(c1nccc(-c2cnn3ncccc23)n1)C1CC1 | binding |  | 1 µM | 65 |
| Cc1cc(C)c(-n2ccn3nc(-c4cccnc4)cc23)cc1NC(=O)c1cc(C#N)cc(S(F)(F)(F)(F)F)c1 | cell-free assay | competition with immobilised ligand | 0.1 µM | 52.2 |
| F[C@@H]1CCN(c2nccc(-c3cnn4ncccc34)n2)C1 | binding |  | 1 µM | 79 |
| Nc1ncc2c(n1)-c1c([nH]c3ccc(C#CC4CC4)cc13)CCCC2 | binding | competition with immobilised ligand | 1 µM | 86 |
| CN(CCCC(F)(F)F)c1nccc(-c2cnn3ncccc23)n1 | binding |  | 1 µM | 57 |
| Cc1c(NC(=O)c2cc(C(N)=O)nc3cc(F)ccc23)c(C(F)(F)F)nn1Cc1ccc(C(C)(C)C)cc1 | cell-free assay | competition with immobilised ligand | 1 µM | 91 |
| COc1ccnn2ncc(-c3ccnc(N(C)C)n3)c12 | binding |  | 1 µM | 100 |
| Cn1nc(C(F)(F)F)cc1-c1cnc(N2CCc3cc(S(=O)(=O)Nc4c(F)cc(Cl)cc4F)cc(N4CCCC4=O)c32)nc1 | cell-free assay | competition with immobilised ligand | 1 µM | 100 |
| O=C(c1ccc(Nc2ncc(Cl)c(-c3ccc(Cl)s3)n2)cc1)N1CCC(N2CCCC2)CC1 | binding | competition with immobilised ligand | 1 µM | 1.9 |
| C[C@@]1(Cc2ccc(C#N)cc2)C(=O)N(c2cc(Cl)cc(Cl)c2)c2ncc(C(=O)NC3(c4nc(C5CCC5)no4)CC3)n21 | cell-free assay | competition with immobilised ligand | 1 µM | 97 |
| COc1ncc2cc3ccccc3nc2c1C#N | cell-free assay | competition with immobilised ligand | 5 µM | 100 |
| Cc1c(NC(=O)c2cc(C(N)=O)nc3cc(F)ccc23)c(C(F)(F)F)nn1Cc1ccc(C#N)cc1 | cell-free assay | competition with immobilised ligand | 1 µM | 88 |
| C=CC(=O)N1CCC(C(=O)NCC(=O)N2CCN(c3nc(-c4cnc(N)nc4C(F)F)nc(N4CCOCC4)n3)CC2)CC1 | binding | competition with immobilised ligand | 1 µM | 99 |
